# Screens deposited in PubChem by several laboratories.
# M1 ag: M1 muscarinic receptor agonism; AID 626; B-score at 10 µM; CHO-M1 cells, Fluo-4 calcium fluorescence, agonist mode; stronger effect = higher value; hit rate 3% among 64,000;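 active = fluorescence rise, raw or as B-score row- and column-corrected plate score, outside the 99.7% band of its plate's samples, either direction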
# S1P3 ag: S1P3 (human) receptor agonism. Q99500. S1P3 NFAT-BLA reporter cells, FRET ratio; relative to 1 µM S1P, basal subtracted. hit rate 0.1% among 60,000. AID 373. activation, % at 4.5 µM;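 active = activation above the screen-wide mean plus 3 SD, cut at about 4.5% in these data, passing the limit was not always enough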
#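 Measure – % activation relative to 1 µM S1P (100%), per plate · System – stable CHO line with human S1P3, Gα16, NFAT-BLA reporter · Timing – cells plated overnight, compound 4 h 37 °C, substrate 2 h RT · Technique – fluorescent BLA substrate, ex 405 nm, em 460/535 nm ratio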
# S1P1 ag pot: S1P1 (human) agonism or agonism potentiation | P21453 | hit rate 0.57% among 56,000 | S1P1 CRE-bla cells, forskolin, beta-lactamase FRET, potentiator mode; S1P1 agonist co-added at EC20, 2 nM; 100% = saturating reference agonist, 0% = basal | activation, % at 9.5 µM;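 active = activation above a cutoff set at the mean activation of all tested compounds plus 3 SD, cut at about 54% in these data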;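 note: forskolin at 4 µM as EC80 and the EC20 agonist is SEW2871; 100% = SEW2871 at its EC100 plus forskolin at EC80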
# M1 antag: M1 muscarinic receptor (rat) antagonism | AID 628 | CHO-M1 cells, Fluo-4 calcium, ACh EC80 antagonist mode; stronger effect = lower value | B-score at 10 µM | hit rate 3.4% among 64,000 | P08482;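 active = calcium fluorescence response, raw or row-and-column corrected B-score, differing from the plate sample mean either way at a set confidence level, mostly lower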
# RORa activator: RORA (human) activation. P35398. CHO-K1 Gal4-RORA LBD luciferase reporter, luminescence; percent increase over mock-subtracted basal signal. activation, % at 10 µM. hit rate 1.5% among 65,000. AID 560;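 active = activation above the mean of all tested compounds plus 3 SD, cut at about 49% in these data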;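 note: 0% = DMSO-treated RORA cells and 100% = added signal equal to DMSO minus mock-transfected cells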
# SF-1 act: SF-1 (human) activation. activation, % at 10 µM. CHO-K1 Gal4-SF-1 LBD luciferase reporter; % increase over DMSO SF-1-specific signal. hit rate 1.9% among 65,000. Q13285;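 active = activation above the mean activation of all tested compounds plus 3 SD, cut at about 50% in these data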
# Target sequence (Q13285 whole entry, looked up, the tested form may be a part): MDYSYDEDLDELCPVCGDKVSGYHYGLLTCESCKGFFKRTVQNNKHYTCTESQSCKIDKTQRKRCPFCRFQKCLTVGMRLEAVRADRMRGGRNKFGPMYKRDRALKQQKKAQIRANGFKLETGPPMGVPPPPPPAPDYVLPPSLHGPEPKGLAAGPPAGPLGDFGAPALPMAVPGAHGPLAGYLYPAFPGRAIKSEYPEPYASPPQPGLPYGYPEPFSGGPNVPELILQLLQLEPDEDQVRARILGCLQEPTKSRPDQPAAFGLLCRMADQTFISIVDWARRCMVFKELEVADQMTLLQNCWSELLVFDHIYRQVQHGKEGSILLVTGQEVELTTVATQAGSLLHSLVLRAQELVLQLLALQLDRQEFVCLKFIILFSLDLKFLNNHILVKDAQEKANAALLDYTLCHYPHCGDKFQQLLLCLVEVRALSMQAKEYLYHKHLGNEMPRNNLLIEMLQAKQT
#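 Material: CHO-K1 cells with Gal4–hSF-1 LBD chimera plus Gal4-driven luciferase / Input: 4,000 CHO-K1 cells per well / Incubation: compound exposure 20 h at 37 °C / Signal: luminescence read 15 min after SteadyLite luciferase reagent, after room-temperature equilibration / Read-out: percent activation versus DMSO / Benchmarks: DMSO negative control and −SF1 background wells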
# An asterisk follows results filed as active; . = no result given. A selection: hits, their analogues and other compounds. The true share with any hit is near 8.8%.
SMILES,M1 ag,S1P3 ag,S1P1 ag pot,M1 antag,RORa activator,SF-1 act
CCOC(=O)c1sc(NC(=O)c2ccc3ncsc3c2)nc1C,0.021,0,-8,0.36,20,76*
Cc1cc(C)c2nc(NC3=NCN(CCN4CCOCC4)CN3)nc(C)c2c1,-1.2,-1,-15,0.59,-6,-10
O=c1cc(C(F)(F)F)nc(-c2ccccc2)[nH]1,0.38,-1,-22,0.71,-7,-12
O=C(O)CN(Cc1ccccc1)S(=O)(=O)c1ccc(F)cc1,-0.41,-1,-9,0.033,5,10
O=C1c2ccccc2C(=O)N1Cc1nc2ccccc2c(=O)n1Cc1ccco1,-0.13,-1,6,-0.24,-15,-11
Cc1ccc2c(CC(=O)O)coc2c1C,-1.7,.,.,-1.1,0,-9
CN(C(=O)c1ccccn1)c1nnc(-c2cnccn2)s1,0.39,0,-3,1,44,70*
CCOC(=O)N1CCC(Nc2c(N3CCN(c4cc(Cl)ccc4C)CC3)c(=O)c2=O)CC1,-0.99,-1,-2,-0.6,13,6
COc1ccc(CNC(=O)c2noc3c2CCCC3)cc1,0.72,-1,11,0.32,55*,42
O=C(COc1ccc(Cl)cc1)Nc1ccccc1N1CCOCC1,0.99,1,12,-0.083,-6,-8
CCn1cc(S(=O)(=O)CC(=O)NC2CCCCC2)c2ccccc21,1.1,.,.,3.2*,-13,1
CCCCC(=O)Nc1cccc(-c2nnc(-c3ccccc3)o2)c1,2.7*,-1,.,-1.1,68*,33
O=C(Nc1ccc2c(c1)OCO2)c1cccc(F)c1,0.38,0,-4,0.18,52*,21
COc1ccccc1Nc1nc(N)nc(CN2CCCCCC2)n1,-0.02,0,-9,-0.065,-14,-1
Cc1cc(C(=O)Nc2sc3c(c2C#N)CCC(C)C3)cs1 (stereo not given),-0.67,0,14,0.067,91*,33
CCOC(=O)C1CCCN(CC(=O)Nc2c(C(=O)OC)[nH]c3ccc(C)cc23)C1 (stereo not given),0.23,0,3,0.0041,20,12
c1ccc(-c2ccc(-c3nc(-c4ccncc4)no3)cc2)cc1,0.58,-1,85*,0.85,7,7
Cc1ccc2[nH]c3c(N4CCN(Cc5ccccc5)CC4)ncnc3c2c1,5.6,-2,33,-1.7,-17,-26
COc1ccc(C2=CC(c3ccc(F)cc3)n3nnnc3N2)cc1 (stereo not given),0.53,0,-33,0.22,-8,6
N#Cc1nc(-c2ccc(OCc3ccccc3)cc2)oc1NCc1cccnc1,-0.04,-1,60*,-0.42,7,14
Cc1ccc2cc(CCNC(=O)c3ccco3)c(=O)[nH]c2c1C,-0.51,-1,32,0.22,51*,63*
Clc1ccccc1Cn1nnc(-c2cccs2)n1,-0.44,0,-9,0.0022,43,51*
CC(c1nnc(Sc2nnnn2-c2ccccc2)n1-c1ccc(F)cc1)N(C)C (stereo not given),0.58,0,-5,0.14,-5,0
Cc1ccc(-c2csc3ncnc(Sc4nnc(CN5CCCCCC5=O)o4)c23)cc1,0.17,-2,93*,0.3,-57,-71
O=C(Nc1ccc(C(F)(F)F)cc1)C1CCCN1S(=O)(=O)c1cccc2cccnc12 (stereo not given),0.62,0,66*,0.87,10,7
SMILES,M1 ag,S1P3 ag,S1P1 ag pot,M1 antag,RORa activator,SF-1 act
CC(=O)NC12CC3CC(C)(C1)CC(NC(C)=O)(C3)C2,-0.17,-1,-4,-0.29,-13,-2
CCOC(=O)c1csc(NC(=O)c2ccccc2)n1,0.35,-2,-4,0.58,79*,63*
c1ccc(N2CCN(c3nc4cc5c(cc4s3)OCO5)CC2)cc1,-1,0,-4,0.092,70*,55*
Cc1ccccc1-c1nc(-c2cccnc2)no1,1.4,0,23,0.29,43,67*
Nc1nc2ccc(N3CCOCC3)cc2s1,-0.26,0,-1,-0.29,-21,20
Cc1cccc(N(CC(=O)N2CCCC2)S(=O)(=O)c2ccccc2)c1,1.6,0,4,0.53,-15,8
Cc1nc2c(cc(Oc3ccc(S(=O)(=O)N4CCOCC4)cn3)c3ccsc32)s1,0.86,1,-4,0.34,35,53*
Fc1ccc(-c2cnc[nH]2)cc1,-0.04,-4,17,1.9*,18,9
O=C(c1noc2c1CCCCC2)N1CCN(C(c2ccccc2)c2ccccc2)CC1,-0.099,0,10,-0.31,-12,-20
CCOc1ncccc1C(=O)OCC(=O)c1cc(C)n(Cc2ccco2)c1C,-0.63,-1,54,-0.11,91*,57*
Fc1ccccc1COc1ccc(/C=N/n2cnnc2)cc1,-0.045,-1,88*,-0.13,15,4
CCCCn1c(NC(=O)c2ccccc2)c(C#N)c2nc3ccccc3nc21,.,2,-154,.,7,3
CC(C)(C)C1CCc2[nH]c3ccccc3c(=O)c2C1 (stereo not given),1.1,1,-28,0.1,98*,56*
CCN(CC)CCN=C1CCCc2ccccc2N1,-0.0003,0,-15,-0.31,-2,5
CCOc1cc(CNc2ccc3[nH]c(=O)[nH]c3c2)ccc1OCC(=O)NC(C)(C)C,7.4*,0,.,-0.97,-9,26
Cc1c(C(=O)NCc2cccnc2)oc2ccc(S(=O)(=O)N3CCCCC3)cc12,2.1,-1,-9,-0.36,-9,-7
CN(C)c1ccc(NC(=O)CCCc2ccccc2)cc1,-0.17,0,.,0.46,50*,40
COc1cc2cc3c(N)c(C(=O)NCc4ccco4)sc3nc2cc1OC,4,-2,9,-0.039,80*,44
c1ccc(-c2nnc(Cn3c4ccccc4c4nc5ccccc5nc43)o2)cc1,0,0,.,0,20,38
CCc1ccc2nc(NC3=NCN(CCN4CCOCC4)CN3)nc(C)c2c1,-0.058,0,-6,-3.3*,20,-11
COc1ccc(-c2noc(CN3CCN(c4ccccc4)CC3)n2)cc1,-1,0,-5,0.56,-22,-9
Cc1cccc(S(=O)(=O)c2c(N)n(Cc3ccco3)c3nc4ccccc4nc23)c1,0.038,0,1,1.1,-20,-15
Cc1ccc(OCCN2CCN(C(=O)CCC(=O)Nc3nnc(C)s3)CC2)cc1,-1.1,-1,5,-0.77,-5,-6
COc1ccc(-c2csc(N(CC3CCCO3)C(=O)c3cccs3)n2)cc1 (stereo not given),-0.36,-2,-4,0.29,39,41
COc1ccccc1N1CCN(S(=O)(=O)c2ccc(Cl)s2)CC1,-0.13,-2,11,-0.55,-19,11
COCCN(C(=O)c1ccccc1)c1nnc(-c2cccnc2)s1,0.11,0,62*,-0.018,19,5
O=C1C(Cl)=C(NCC2CCCO2)C(=O)N1CCc1ccccc1 (stereo not given),-0.95,0,-9,0.91,48,36
COC(=O)C1=C(N)Oc2cc(C)n(Cc3cccnc3)c(=O)c2C1c1cccc(OC)c1OC (stereo not given),0.99,0,-16,0.25,-24,-9
